High-throughput results: PubChem, The Scripps Research Institute Molecular Screening Center
A selection: hits, their analogues and other compounds. The true share with any hit is near 1.9%.
M4 PAM = human M4 muscarinic receptor positive allosteric modulators, primary screen, CHO-K1 cells, Fluo-8 calcium fluorescence; CHO-K1 hM4/Gqi5, ACh EC20; 0% = ACh EC20, 100% = maximal ACh; activation, % at 3 µM; 360,000 compounds, 0.4% hits; AID 624126, 2012;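 active = activation above its plate's cutoff, the mean activation of sample wells plus 3 SD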
Target sequence (P08173 whole entry, looked up): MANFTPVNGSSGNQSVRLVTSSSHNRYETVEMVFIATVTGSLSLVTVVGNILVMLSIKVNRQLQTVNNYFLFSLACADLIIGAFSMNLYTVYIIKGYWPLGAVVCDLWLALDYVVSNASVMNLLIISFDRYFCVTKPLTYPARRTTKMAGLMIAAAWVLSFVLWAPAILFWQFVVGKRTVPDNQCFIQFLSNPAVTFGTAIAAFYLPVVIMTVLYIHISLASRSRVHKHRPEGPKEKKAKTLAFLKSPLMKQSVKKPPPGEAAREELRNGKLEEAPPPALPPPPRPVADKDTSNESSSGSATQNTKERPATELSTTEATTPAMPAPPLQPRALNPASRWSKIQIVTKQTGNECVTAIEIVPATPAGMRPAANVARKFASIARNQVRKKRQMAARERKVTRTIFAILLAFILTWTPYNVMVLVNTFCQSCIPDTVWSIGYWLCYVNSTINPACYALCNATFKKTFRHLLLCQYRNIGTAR
M5 ag = human M5 muscarinic receptor agonists, primary screen, CHO-K1 cells, Fluo-8 calcium fluorescence; Muscarinic acetylcholine receptor M5 (Homo sapiens), P08912; CHO-K1 hM5 cells; 0% DMSO wells, 100% maximal acetylcholine response; activation, % at 3 µM; 360,000 compounds, 0.19% hits; AID 624037, 2012;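 active = activation above the run's mean over test compounds plus 3 SD, cut at about 23% in these data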;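 also: signal is peak over basal fluorescence ratio across the kinetic read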
M5 PAM = human M5 muscarinic receptor positive allosteric modulators, primary screen, CHO-K1 cells, Fluo-8 calcium fluorescence | Muscarinic acetylcholine receptor M5 (Homo sapiens), P08912 | CHO-K1 hM5, ACh EC20 PAM; 0% = ACh EC20, 100% = ACh EC100 | activation, % at 3 µM | 360,000 compounds, 0.3% hits | AID 624038, 2012;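 active = activation above the run cutoff, the mean activation of all test compounds plus 3 SD, cut at about 18% in these data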
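system = human M5 receptor in CHO-K1 cells | compound = one concentration, 3 µM final (nominal) | schedule = Post-acetylcholine fluorescence recording 140 s | signal = Fluo-8 calcium dye fluorescence, kinetic read | benchmarks = low control EC20 acetylcholine (0%), high control EC100 acetylcholine (100%) | repeats = singlicate, one well per test compound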
CHRM4 agonist = human M4 muscarinic receptor agonists, primary screen, CHO-K1 cells, Fluo-8 calcium fluorescence | Muscarinic acetylcholine receptor M4 (Homo sapiens), P08173 | CHO-K1 hM4/Gqi5; vehicle 0%, full acetylcholine response 100% | activation, % at 3 µM | 360,000 compounds, 0.14% hits | AID 624127, 2012;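 active = activation above the run mean over all test wells plus 3 SD, cut at about 32% in these data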;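 also: peak over basal fluorescence ratio per well then scaled between controls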
CHRM4 antagonist = human M4 muscarinic receptor antagonists, primary screen, CHO cells, Fluo-8 calcium fluorescence; 360,000 compounds, 0.73% hits; Muscarinic acetylcholine receptor M4 (Homo sapiens), P08173; inhibition, % at 3 µM; CHO-hM4 cells, ACh EC80;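 active = inhibition above its plate's cutoff, the mean inhibition of sample wells plus 3 SD, cut at about 27% in these data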
CHRM5 antagonist = human M5 muscarinic receptor antagonists, primary screen, CHO cells, Fluo-8 calcium fluorescence; Muscarinic acetylcholine receptor M5 (Homo sapiens), P08912; CHO-hM5 cells, ACh EC80; inhibition, % at 3 µM; 360,000 compounds, 0.59% hits;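 active = inhibition above a per-plate cutoff, the mean of that plate's test compounds plus 3 SD, cut at about 27% in these data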
Large screens that a line does not name were inactive.

C=CCn1c(SCC(=O)Nc2nncs2)nnc1-c1ccco1	none
O=C(C=Cc1ccccn1)c1ccccc1	M5 PAM 29
COc1ccc(NC(=O)c2oc3ccc(S(=O)(=O)N4CCC5(CC4)OCCO5)cc3c2C)cc1	CHRM4 agonist 32
CCOC(=O)C1(CCCc2ccccc2)CCN(C(=O)CSC)CC1	none
CCOC(=O)C1CCN(C(=O)c2ccco2)CC1	none
Oc1ccc(C23CCCC2C2(CCCC2)c2ccc(O)cc2O3)c(O)c1 (stereo not drawn)	CHRM4 agonist 59
CCN(CC)c1c([N+](=O)[O-])c(=O)n(C)c2ccccc12	none
Cc1ccc(NC2CCCN(C(=O)c3cccc4nccnc34)C2)cc1C (stereo not drawn)	none
c1ccc(Nc2nc(-c3ccccn3)cs2)cc1	none
Cc1cccc(C)c1NC(=O)C(C1CC1)n1c(-c2ccc(C(F)(F)F)cc2)nc2ccccc21 (stereo not drawn)	none
O=C(NNC(=O)c1cccs1)c1ccco1	M5 PAM 21
COc1ccc(CN(CCNC(=O)CCCCC(=O)NCCN(Cc2ccc(OC)cc2)C(C)C)C(C)C)cc1	CHRM4 antagonist 82, CHRM5 antagonist 48
CC(=O)c1ccc(OCCCC(=O)NCc2nnc3ccccn23)cc1	none
Cc1ccc(N2CN(CCc3ccccc3)CNC2=S)cc1	M4 PAM 14
Cc1cc(OCc2cc(C(=O)NC(C)c3c(C)nn(C)c3C)no2)cc(C)c1Cl (stereo not drawn)	none
COCCCn1c(SCC(N)=O)nnc1-c1ccccc1	none
CCCn1c(=S)[nH]c2cc(C(=O)NCC3CCCO3)ccc2c1=O (stereo not drawn)	none
COc1ccc(C2C(C#N)=C(N)Oc3cc(O)ccc32)cc1C (stereo not drawn)	M5 ag 24.5
COc1ccc([N+](=O)[O-])c(S(=O)(=O)c2ccc(Cl)cc2)n1	none
Cc1ccc(NC(=O)CS(=O)(=O)c2cn(CC(=O)N3CCOCC3)c3ccccc23)cc1	CHRM4 antagonist 36
C[C@H](CO)N1C[C@H](C)[C@H](CN(C)C(=O)Nc2ccc(F)cc2)OCc2ccccc2-c2c(n(C)c3ccccc23)C1=O	none
CN1C(=O)/C(=C/c2ccccc2OCc2cccc(F)c2)N(C)C1=S	CHRM4 antagonist 65, CHRM5 antagonist 45
O=C(NC(=S)NN1CCCCC1c1cccnc1)c1ccc(Cl)cc1Cl (stereo not drawn)	M5 PAM 22
COC1=C(OC)c2ccccc2C(C(=O)O)N/C1=C(/C)Nc1ccncc1 (stereo not drawn)	CHRM4 antagonist 28.8
O=C(NC(=S)NNC(=O)c1cccs1)c1ccco1	none
NS(=O)(=O)c1ccc(Nc2nc(-c3ccc(O)cc3)cs2)cc1	none
COc1ccc(-n2nc([N+](=O)[O-])c(=NC3CCN(Cc4ccccc4)CC3)n2O)cc1	CHRM4 antagonist 27.9
CCNC(=S)NNC(=O)c1csc2c1CCCC2	M4 PAM 20
CCc1cccc(NC(=O)CSc2nnc(Cc3ccc(OC)cc3)c(=O)[nH]2)c1	none
O=c1[nH][nH]c2c1[C@H](C1CCCC1)O[C@H](CCc1ccccc1)C2	none
CC1(C(=O)NS(=O)(=O)c2ccccc2Cl)CCN1C(=O)CCc1ccccc1 (stereo not drawn)	none
Cc1ccc(C(=O)Nc2nc(C(N)Cc3ccc(C(F)(F)F)cc3)cs2)cc1 (stereo not drawn)	CHRM4 agonist 36
CCc1ncc(CN2CCC(C(=O)Nc3ccc(-n4nc(C)cc4C)cc3)CC2)cn1	none
COc1ccc2c(c1)[nH]c1c(N3CCSCC3)ncnc12	none
O=S(=O)(Nc1cccc2cccnc12)c1ccc(S(=O)(=O)N2CCCC2)cc1	CHRM4 antagonist 31
CC(=C/c1ccccc1)/C=N/NC(=O)c1cccs1	none
O=C(Nc1cc(S(=O)(=O)N2CCCCC2)ccc1Cl)c1ccccc1NS(=O)(=O)c1ccc(F)cc1	CHRM5 antagonist 30.4
CC1=C(C(=O)N(C(C)C)C(C)C)CC(CC(=O)NC2CCCC2)C(=O)N1Cc1ccc(C(C)(C)C)cc1 (stereo not drawn)	none
O=C1NC[C@H](Cc2ccccc2)N(CC2CCN(CCc3ccc(-c4ccccc4)cc3)CC2)C1=O	none
Cc1nn(C)c(C)c1CN(Cc1nc(CCC(C)C)no1)C(C)C	CHRM5 antagonist 31.6
CCc1nc2ccc(C(=O)N(CC)CCN(C)C)cn2c1N(CC)C(=O)NCCc1ccccc1	none
COc1ccc(C)cc1S(=O)(=O)N1CCN(C(=O)c2ncoc2-c2cccc(C)c2)CC1	CHRM5 antagonist 28
C[C@@H]1CN([C@H](C)CO)C(=O)c2cccc(NS(=O)(=O)c3ccccc3)c2O[C@H]1CN(C)C	none
C[n+]1cn(CC(O)COCc2ccccc2)c2ccccc21 (stereo not drawn)	none
COc1cccc(NC(=O)COC(=O)c2c3c(nc4ccccc24)CCC(C)C3)c1 (stereo not drawn)	CHRM4 antagonist 41
Cc1cccc(C)c1-c1ccc(CN2C(CC(C)C)C(=O)N(Cc3cn(CCO)nn3)CCS2(=O)=O)cc1 (stereo not drawn)	CHRM4 antagonist 28
CCCN1C2=C(C(=O)CC(C)(C)C2)C(c2ccc(F)cc2)C2=C1c1ccccc1C2=O (stereo not drawn)	M4 PAM 30
CC(=O)NCCNC(=O)c1ccc(NC2=NC3CS(=O)(=O)CC3S2)cc1 (stereo not drawn)	M5 PAM 27, CHRM5 antagonist 29
COC(=O)c1ccccc1-c1cn(C)c2ccccc2c1=O	none
COc1cccc(OC)c1C(=O)Nc1cccc(S(=O)(=O)Nc2ccccc2Cl)c1	none
N#Cc1c(Cc2cccc3ccccc23)nn(CCO)c1N	M4 PAM 24.7
NC(Cc1ccc(Cl)cc1)c1csc(Nc2ccc(-c3ccccc3)nn2)n1 (stereo not drawn)	CHRM4 agonist 38
O=C(c1ccccc1)c1c2c(cc3sc4ccccc4[n+]13)-c1cccc3cccc-2c13	CHRM4 agonist 33, CHRM4 antagonist 59
O=C1CC(c2nc3ccccc3[nH]2)CN1c1ccccc1F (stereo not drawn)	CHRM4 antagonist 78
c1ccc(-c2nnc(-c3ccccc3)nn2)cc1	none
COc1cccc(NC(=O)CN(C)C(=O)CSc2ccc3c(c2)OCCO3)c1	none
CCN1/C(=C/c2ccc3ccccc3[n+]2CCCS(=O)(=O)[O-])C=Cc2cc(C)ccc21	none
